Rows were chosen to be rich in hits. Some 1.7% of all compounds tested hit in one or more screens of this group.
LMPTP block – LMPTP phosphatase inhibitors, primary screen, biochemical, fluorescence intensity, uHTS; recombinant LMPTP-A, OMFP fluorogenic substrate; hit rate 0.22% among 360,000; AID 651560, 2012; inhibition, % at 20 µM;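 active means compounds that cut the enzyme signal by at least half of the control window in the single-dose screen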;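 further: plate controls were DMSO wells with enzyme plus substrate for no effect and substrate without enzyme for full effect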
Target sequence (P24666 whole entry, looked up): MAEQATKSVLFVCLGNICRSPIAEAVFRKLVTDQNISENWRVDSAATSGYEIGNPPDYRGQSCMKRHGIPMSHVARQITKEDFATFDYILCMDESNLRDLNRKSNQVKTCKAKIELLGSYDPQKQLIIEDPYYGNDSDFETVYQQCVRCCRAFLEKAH
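Test system – LMPTP-A enzyme · Amount – LMPTP-A at 0.625 nM final in the reaction · Buffer or medium – Bis-Tris pH 6.0, DTT, detergent · Reagent – OMFP 400 µM · Doses – single 20 µM dose · Schedule – reaction 50 min, room temperature, dark · Detection – fluorescence intensity of OMFP turnover product · Evaluation – percent inhibition versus substrate-only and uninhibited controls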
SUMO1-SIM PPI – modulators of SUMO1 protein-protein interactions, primary screen, biochemical, uHTS | Small ubiquitin-related modifier 1 (Homo sapiens), P63165 | SUMO1 binding to a labelled peptide, TR-FRET, 1 h | inhibition, % at 20 µM | hit rate 0.33% among 360,000 | AID 602429, 2012; in the data active means inhibition above about 37%
Target sequence (P63165 whole entry, looked up): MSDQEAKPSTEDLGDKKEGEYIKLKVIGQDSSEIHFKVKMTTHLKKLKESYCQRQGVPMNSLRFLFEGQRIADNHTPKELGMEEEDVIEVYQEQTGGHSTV
DNMT1 block – human DNMT1 methyltransferase inhibitors, primary screen, biochemical, molecular beacon, fluorescence, HinP1I cleavage, uHTS | DNA (cytosine-5)-methyltransferase 1 (Homo sapiens), P26358 | inhibition (reported as % activation of signal), % at 10 µM | hit rate 0.83% among 360,000 | AID 588458, 2011; in the data active means inhibition above about 50%
Scp1 inh – Scp-1 phosphatase inhibitors, primary screen, biochemical, colorimetric, uHTS. inhibition, % at 20 µM. Carboxy-terminal domain RNA polymerase II polypeptide A small phosphatase 1 (Homo …. hit rate 0.88% among 340,000. Recombinant Scp1, phosphopeptide, malachite green phosphate absorbance;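 active means inhibition above about 50% at 20 µM, limit read from the data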;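 further: plate controls were DMSO wells with enzyme for no effect and wells lacking enzyme for full effect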
Target sequence (Q9GZU7 76-261 limits assumed): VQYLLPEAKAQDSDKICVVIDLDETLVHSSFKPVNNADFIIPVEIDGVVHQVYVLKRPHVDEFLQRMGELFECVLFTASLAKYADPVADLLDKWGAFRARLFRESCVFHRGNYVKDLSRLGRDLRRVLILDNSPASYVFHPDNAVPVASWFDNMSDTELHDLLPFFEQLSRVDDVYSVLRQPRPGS
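System: SCP-1 catalytic domain; Reagent: Phospho 17-mer peptide substrate; Doses: one concentration, 20 µM, with 1.0% DMSO; Incubation: 45 min room-temperature reaction, 5 min colour, 30 min stabiliser; Signal: Phosphate-binding colour reagent, absorbance read at 630 nm.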
STEP inh – STEP phosphatase inhibitors, primary screen, biochemical, fluorescence intensity, uHTS | recombinant STEP, OMFP fluorogenic substrate | Tyrosine-protein phosphatase non-receptor type 5 (Homo sapiens), P54829 | inhibition, % at 20 µM | hit rate 0.25% among 360,000;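 active means inhibition at 20 µM, scaled per plate between control wells, above about 37%, limit read from the data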;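 further: 0% = DMSO with enzyme and substrate and 100% = substrate only without enzyme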
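medium = Bis-Tris buffer pH 6.0, 2.5 mM DTT, 0.005% Tween 20 | test system = STEP (striatal-enriched tyrosine phosphatase) enzyme, cell-free | measure = normalized % inhibition | compound dosing = 20 µM, 1% DMSO | also added = 25 µM OMFP | schedule = reaction 20 min, ambient temperature | measured by = fluorescence read at 480 nm ex / 540 nm em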
Scp1 confirm – Scp-1 phosphatase inhibitors, retest, confirmation, biochemical, colorimetric, single concentration. shares compounds with Scp1 inh. hit rate 61% among 2,500. AID 540281, 2011. inhibition, % at 20 µM. recombinant SCP-1 catalytic domain, phosphate release, malachite green absorbance;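 further: plate controls were DMSO with enzyme for no effect and buffer wells lacking enzyme for full effect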
Scp-1 MG ctr – colorimetric readout interference by compounds, confirmation, artefact control for Scp-1 inhibitor project, biochemical, single concentration; shares compounds with Scp1 inh; Colorimetric interference counterscreen, malachite green absorbance 630 nm; apparent inhibition (interference), % at 20 µM; 2,500 tested, under 10 active;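 further: compounds added after enzyme reaction finished so only phosphate colour detection is probed; plate controls were DMSO wells with completed Scp-1 reaction for no effect and substrate wells lacking enzyme for full effect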
Scp1 DSF – Scp-1 binding by thermal shift, confirmation, orthogonal assay for Scp-1 inhibitor project, biophysical, differential scanning fluorimetry; shares compounds with Scp1 inh; Recombinant SCP1, Sypro Orange thermal shift Tm; thermal shift relative to vanadate control, % at 40 µM; hit rate 25% among 1,500; AID 540329, 2011;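 active means substances whose mean melting-temperature shift, as a percentage of the reference inhibitor's shift, reaches about 5.3%, limit read from the data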;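 further: 0% = Tm of DMSO wells and 100% = Tm with sodium orthovanadate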
DNMT1 inh conf – DNMT1 methyltransferase inhibitor retest, confirmation, biochemical, molecular beacon, fluorescence, single concentration. shares compounds with DNMT1 block. DNMT1 molecular beacon HinP1I cleavage. inhibition, % at 10 µM. hit rate 8% among 2,300;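 active means average inhibition of at least 30% in the single-concentration confirmation test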
DNMT1 interf – counter-screen for DNMT1 inhibitors: spectral interference; AID 602387; hit rate 1% among 2,300; shares compounds with DNMT1 block; activation (fluorescence interference), % at 10 µM; DNMT1 molecular beacon spectral interference counterscreen, fluorescence 485/520;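 active means activation of at least 30% at 10 µM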;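 further: DNMT1 catalytic domain with a HinP1I cleavage step and a FAM/dabcyl DNA beacon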
* = called active by the depositor.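 How the source made its calls, unless noted: active means inhibition of at least 30% at 20 µM; inactive means the rest.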

Results for CCCCN1C(=O)/C(=C/c2ccc(N(C)C)cc2)C(=O)N(Cc2ccco2)C1=O ?
LMPTP block: 3.1; SUMO1-SIM PPI: 6.8; DNMT1 block: 80.0*; Scp1 inh: 22.4; STEP inh: -3.5; DNMT1 inh conf: 1.3; DNMT1 interf: -0.6

Results for CC12Cc3cn[nH]c3C=C1CCC1C2CCC2(C)C1CCC2(C)O (stereo unspecified) ?
LMPTP block: 0.5; SUMO1-SIM PPI: 12.4; DNMT1 block: -0.3; Scp1 inh: 7.5; STEP inh: -2.7

How did O=C(O)CCn1cc(C=C2C(=O)NC(=O)NC2=O)c(-c2ccc(Br)cc2)n1 do in these assays?
LMPTP block: -1.9; SUMO1-SIM PPI: 3.3; DNMT1 block: 4.8; Scp1 inh: 8.0; STEP inh: 3.5

Results for O=C1NC(=O)C(=Cc2ccc(SC3CCCCC3)o2)C(=O)N1 ?
LMPTP block: 5.4; SUMO1-SIM PPI: 8.8; DNMT1 block: 86.5*; Scp1 inh: 53.2*; STEP inh: 0.6; Scp1 confirm: 74.8*; Scp-1 MG ctr: -8.7; Scp1 DSF: -7.0; DNMT1 inh conf: 9.7; DNMT1 interf: 0.1

What do the screens show for `S=P(NCCNP(=S)(N1CC1)N1CC1)(N1CC1)N1CC1`?
LMPTP block: -5.2; SUMO1-SIM PPI: 6.6; DNMT1 block: 3.1; Scp1 inh: -10.5; STEP inh: -1.0

Results for CCC(c1nnnn1C1CCCCC1)N1CCC2(CC1)C(=O)NCN2c1ccccc1 (stereo unspecified) ?
LMPTP block: 1.3; SUMO1-SIM PPI: -3.0; DNMT1 block: 0.4; STEP inh: 1.0

How did COc1ccc(/C=C/C=C2C(=O)NC(=S)NC2=O)cc1 do in these assays?
LMPTP block: 0.1; SUMO1-SIM PPI: 15.5; DNMT1 block: 10.1; Scp1 inh: 50.1*; STEP inh: 1.6; Scp1 confirm: 14.3; Scp-1 MG ctr: -8.5

Results for Cc1cccc(C)c1-n1nnnc1C(c1ccccc1OC(F)(F)F)N1CCC(n2c(=O)[nH]c3ccccc32)CC1 (stereo unspecified) ?
LMPTP block: 4.7; SUMO1-SIM PPI: -8.9; DNMT1 block: -25.3; STEP inh: 2.3

How did CCOC(=O)C1(c2ccccc2)Oc2ccccc2C(c2ccc(OC)cc2)=C1C(=O)OC (stereo unspecified) do in these assays?
LMPTP block: 1.9; SUMO1-SIM PPI: 1.7; DNMT1 block: 9.3; Scp1 inh: 97.1*; STEP inh: -0.5; Scp1 confirm: 1.4; Scp-1 MG ctr: -18.1
